The values that follow come from ChEMBL document CHEMBL1799988, “Novel chalcone derivatives as potent Nrf2 activators in mice and human lung epithelial cells” (J Med Chem, 2011).

Data set [1] addresses T1, Nuclear factor erythroid 2-related factor 2 (Homo sapiens) (UniProt Q16236).
T1 sequence (whole entry): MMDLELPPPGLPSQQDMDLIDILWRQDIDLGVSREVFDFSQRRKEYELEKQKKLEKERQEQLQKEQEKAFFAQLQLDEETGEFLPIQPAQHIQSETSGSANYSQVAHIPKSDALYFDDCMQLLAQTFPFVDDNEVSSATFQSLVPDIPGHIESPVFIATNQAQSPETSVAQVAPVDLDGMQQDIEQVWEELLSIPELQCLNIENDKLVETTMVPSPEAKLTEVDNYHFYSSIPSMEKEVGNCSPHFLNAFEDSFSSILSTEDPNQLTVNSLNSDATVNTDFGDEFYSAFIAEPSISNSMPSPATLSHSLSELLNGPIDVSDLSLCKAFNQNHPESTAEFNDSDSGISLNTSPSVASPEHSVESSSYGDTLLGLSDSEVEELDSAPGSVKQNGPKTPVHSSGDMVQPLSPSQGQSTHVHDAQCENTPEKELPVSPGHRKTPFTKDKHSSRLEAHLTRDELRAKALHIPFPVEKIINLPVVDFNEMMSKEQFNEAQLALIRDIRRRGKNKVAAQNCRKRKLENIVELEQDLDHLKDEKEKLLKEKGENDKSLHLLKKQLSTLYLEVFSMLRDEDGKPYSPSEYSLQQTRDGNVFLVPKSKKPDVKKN
Put plainly: Induction of Nrf2-mediated GCLM gene expression in human BEAS2B cells at 10 uM after 16 hrs by RT-PCR analysis relative to untreated control. The class given is functional, cell-based. A digest of the protocol:
(§1)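 Beas-2B cells (DMEM:F12, 10% FBS) plated 24 h, then exposed to 10 µM compound in DMSO (final ≤0.1%) for 16 h; sulforaphane as positive control. Total RNA extracted, reverse transcribed with random hexamers, GCLM and NQO1 mRNA quantified by TaqMan qRT-PCR, fold change vs DMSO. Representative of 3 independent experiments, quadruplicate wells.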

Data set [2] deals with T1, Nuclear factor erythroid 2-related factor 2 (Homo sapiens). Put plainly: Induction of Nrf2-mediated NQO1 gene expression in human BEAS2B cells at 10 uM after 16 hrs by RT-PCR analysis relative to untreated control. The class given is functional, cell-based. The procedure, abridged: as §1
A short description of data set [3]: Cytotoxicity against human BEAS2B cells assessed as cell viability after 24 hrs by MTT assay. Particulars: read-out: Activity. The class given is cell-based, BEAS-2B. On the set-up: concentration or dose not given beside the values. The procedure, abridged: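 Beas-2B cells treated with compound or DMSO vehicle (0.1%) for 24 h; MTT (5 mg/ml in serum-free medium) added for the last 4 h, formazan dissolved in DMSO after PBS wash, absorbance read at 570 nm. Viability also checked by trypan blue exclusion.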
A general note: Tetrazolium assays rely on reduction of a dye to a coloured formazan, in cell work by metabolically active cells.

For the molecule `COc1ccc(OC)c(C(=O)/C=C/c2cccc(C(F)(F)F)c2)c1`, the fold change (FC) in data set [1] was found to be 1.8; in data set [2] it was 0.8.

Turning to `COc1cc(C(=O)/C=C/c2ccccc2C(F)(F)F)cc(OC)c1OC`, the results for the fold change (FC) in data set [1] and in data set [2] were 3 and 3.1, respectively.

For `COc1cccc(C(=O)/C=C/c2ccccc2)c1`, the fold change (FC) was 1.5 in data set [1] and 2.4 in data set [2].

In the case of `COc1ccc(C(=O)/C=C/c2cccc(C(F)(F)F)c2)c(OC)c1OC`, the fold change (FC) in data set [1] stood at 3.6; in data set [2], 3.2.

On to `COc1cc(OC)cc(C(=O)/C=C/c2ccccc2[N+](=O)[O-])c1`, for which the results for the fold change (FC) in data set [1] and in data set [2] were 3.4 and 4.1, respectively. Moreover, the viability at 24 h in data set [3] worked out at 90.9%.

As for `COc1cccc(C(=O)/C=C/c2cccc(C(F)(F)F)c2)c1`, the fold change (FC) in data set [1] amounted to 4.6; in data set [2], 3.5. Besides, the viability at 24 h in data set [3] turned out to be 95.3%.

On to `COc1ccccc1C(=O)/C=C/c1cccc(C(F)(F)F)c1`, for which the fold change (FC) in data set [1] was found to be 3.9; in data set [2], 2.9.

As for `COc1ccc(C(=O)/C=C/c2ccc(C(F)(F)F)cc2)cc1OC`, the fold change (FC) in data set [1] was 3.5; in data set [2] it was 2.7.

On to `O=C(/C=C/c1cccc(C(F)(F)F)c1)c1ccccc1`, for which the results for the fold change (FC) in data set [1] and in data set [2] were 3.1 and 2.8, respectively.

For the molecule `COc1ccc(OC)c(C(=O)/C=C/c2ccccc2[N+](=O)[O-])c1`, the fold change (FC) came out at 1.7 in data set [1] and 0.7 in data set [2].

On to `COc1cc(OC)cc(C(=O)/C=C/c2ccccc2C(F)(F)F)c1`, for which the fold change (FC) was 4 in data set [1] and 3.7 in data set [2]. For the same molecule, the viability at 24 h in data set [3] amounted to 87.1%.

Turning to `COc1cccc(OC)c1C(=O)/C=C/c1ccccc1[N+](=O)[O-]`, the fold change (FC) is 4.1 in data set [1] and 3.7 in data set [2]. The viability at 24 h in data set [3] was 75.8%.

Regarding `COc1cc(OC)c(C(=O)/C=C/c2cccc(C(F)(F)F)c2)c(OC)c1`, the results for the fold change (FC) in data set [1] and in data set [2] were 1.4 and 0.7, respectively.

Consider `COc1ccc(C(=O)/C=C/c2ccc(C(F)(F)F)cc2)c(OC)c1`, for which the fold change (FC) in data set [1] came out at 5; in data set [2] it was 4.8. Also, the viability at 24 h in data set [3] worked out at 92.6%.

As for `COc1ccc(C(=O)/C=C/c2ccc(C(F)(F)F)cc2)cc1`, the figures for the fold change (FC) in data set [1] and in data set [2] were 3.5 and 4.6, respectively. For the same molecule, in data set [3], the viability at 24 h was 104%.

Regarding `COc1ccc(OC)c(C(=O)/C=C/c2ccccc2)c1`, the fold change (FC) amounted to 3 in data set [1] and 2.6 in data set [2].

On to `COc1ccc(C(=O)/C=C/c2cccc(C(F)(F)F)c2)c(OC)c1`, for which the fold change (FC) in data set [1] turned out to be 4.6; in data set [2] it was 4.

As to `COc1cccc(OC)c1C(=O)/C=C/c1ccccc1`, the fold change (FC) in data set [1] came to 2.5; in data set [2] it was 1.9.

With `COc1ccccc1C(=O)/C=C/c1ccccc1[N+](=O)[O-]`, the fold change (FC) in data set [1] worked out at 1.9; in data set [2], 1.4.

Regarding `O=C(/C=C/c1ccccc1)c1ccccc1`, the fold change (FC) in data set [1] is 0.7; in data set [2], 1.8.

For `COc1cc(OC)cc(C(=O)/C=C/c2ccccc2)c1`, the fold change (FC) in data set [1] is 3; in data set [2], 2.4.

For the molecule `COc1cc(OC)c(C(=O)/C=C/c2ccccc2)c(OC)c1`, the fold change (FC) in data set [1] came to 3.1; in data set [2], 1.8.

Turning to `COc1cc(OC)c(C(=O)/C=C/c2ccccc2[N+](=O)[O-])c(OC)c1`, the fold change (FC) in data set [1] was found to be 2.6; in data set [2] it was 2.

`O=C(/C=C/c1ccc(C(F)(F)F)cc1)c1ccccc1`: the fold change (FC) in data set [1] is 3.1; in data set [2] it was 2.9.

In the case of `COc1cccc(C(=O)/C=C/c2ccccc2[N+](=O)[O-])c1`, the values for the fold change (FC) in data set [1] and in data set [2] were 2.9 and 2.7, respectively.

For the molecule `COc1ccc(C(=O)/C=C/c2cccc(C(F)(F)F)c2)cc1`, the results for the fold change (FC) in data set [1] and in data set [2] were 2.7 and 2.8, respectively.

In the case of `COc1ccc(C(=O)/C=C/c2ccccc2[N+](=O)[O-])cc1`, the fold change (FC) was found to be 4.6 in data set [1] and 4.3 in data set [2]. The viability at 24 h in data set [3] turned out to be 93.2%.

As to `COc1ccc(C(=O)/C=C/c2ccccc2)c(OC)c1`, the fold change (FC) in data set [1] came to 2.7; in data set [2], 2.8.

As for `COc1cc(C(=O)/C=C/c2ccccc2)cc(OC)c1OC`, the fold change (FC) in data set [1] and in data set [2] was 0.7 each time.

Take `COc1ccc(C(=O)/C=C/c2ccc(C(F)(F)F)cc2)c(OC)c1OC`: the fold change (FC) in data set [1] turned out to be 4.1; in data set [2], 3.9. The viability at 24 h in data set [3] was 100%.

Turning to `COc1ccc(C(=O)/C=C/c2ccccc2[N+](=O)[O-])cc1OC`, the results for the fold change (FC) in data set [1] and in data set [2] were 2.3 and 2.7, respectively.

Turning to `COc1ccc(OC)c(C(=O)/C=C/c2ccccc2C(F)(F)F)c1`, the fold change (FC) in data set [1] turned out to be 4.4; in data set [2], 2.7.

As for `COc1ccc(C(=O)/C=C/c2ccccc2C(F)(F)F)cc1OC`, the fold change (FC) in data set [1] was found to be 4.3; in data set [2] it was 2.7.

As for `COc1ccc(C(=O)/C=C/c2ccccc2)c(OC)c1OC`, the fold change (FC) in data set [1] and in data set [2] was 2.4 throughout.

Regarding `COc1cc(OC)cc(C(=O)/C=C/c2cccc(C(F)(F)F)c2)c1`, the fold change (FC) came to 3.8 in data set [1] and 3.9 in data set [2]. Further, in data set [3], the viability at 24 h came to 108%.

For `COc1cccc(OC)c1C(=O)/C=C/c1cccc(C(F)(F)F)c1`, the figures for the fold change (FC) in data set [1] and in data set [2] were 1.8 and 0.6, respectively.

`COc1cccc(C(=O)/C=C/c2ccc(C(F)(F)F)cc2)c1`: the fold change (FC) in data set [1] was determined as 2.9; in data set [2], 3.1.

On to `COc1cccc(OC)c1C(=O)/C=C/c1ccc(C(F)(F)F)cc1`, for which the fold change (FC) came out at 1.4 in data set [1] and 0.6 in data set [2].

With `COc1cc(C(=O)/C=C/c2ccc(C(F)(F)F)cc2)cc(OC)c1OC`, the fold change (FC) in data set [1] was determined as 4.1; in data set [2], 3.7.

Turning to `COc1ccc(C(=O)/C=C/c2ccccc2)cc1OC`, the fold change (FC) stood at 2.3 in data set [1] and 2.5 in data set [2].

For the molecule `COc1cc(C(=O)/C=C/c2cccc(C(F)(F)F)c2)cc(OC)c1OC`, the fold change (FC) was found to be 1.7 in data set [1] and 0.8 in data set [2].

Take `COc1ccc(OC)c(C(=O)/C=C/c2ccc(C(F)(F)F)cc2)c1`: the fold change (FC) in data set [1] was 4.1; in data set [2], 4. Also, the viability at 24 h in data set [3] is 91.6%.

Regarding `O=C(/C=C/c1ccccc1[N+](=O)[O-])c1ccccc1`, the fold change (FC) in data set [1] was determined as 2.1; in data set [2], 1.6.

With `COc1cc(C(=O)/C=C/c2ccccc2[N+](=O)[O-])cc(OC)c1OC`, the fold change (FC) in data set [1] turned out to be 1.2; in data set [2], 0.7.

Turning to `COc1ccccc1C(=O)/C=C/c1ccc(C(F)(F)F)cc1`, the fold change (FC) came to 4.3 in data set [1] and 5.4 in data set [2]. The viability at 24 h in data set [3] was found to be 91%.

As for `COc1ccc(C(=O)/C=C/c2ccccc2[N+](=O)[O-])c(OC)c1OC`, the values for the fold change (FC) in data set [1] and in data set [2] were 2.9 and 3.3, respectively.

Take `COc1ccc(C(=O)/C=C/c2ccccc2[N+](=O)[O-])c(OC)c1`: the fold change (FC) stood at 2.7 in data set [1] and 3.3 in data set [2].

As to `COc1cc(OC)c(C(=O)/C=C/c2ccc(C(F)(F)F)cc2)c(OC)c1`, the fold change (FC) in data set [1] and in data set [2] was 2.4 throughout.

For the molecule `COc1ccc(C(=O)/C=C/c2cccc(C(F)(F)F)c2)cc1OC`, the fold change (FC) in data set [1] was 4.1; in data set [2] it was 2.9.

As for `COc1ccc(C(=O)/C=C/c2ccccc2)cc1`, the fold change (FC) in data set [1] turned out to be 1.9; in data set [2] it was 2.8.

For `COc1ccccc1C(=O)/C=C/c1ccccc1`, the fold change (FC) stood at 3.6 in data set [1] and 3.2 in data set [2].
